Publication PMC10125367 (ACS Bio & Med Chem Au, 2022)

Experiments:
[1] = target: GDP-KRAS(WT) (Homo sapiens, UniProt P01116); assay: Isothermal titration calorimetry; type: binding; conditions: Kd from ITC, GDP-bound KRAS(WT), 25 °C
[2] = target: KRAS(Q61H) (Homo sapiens, UniProt P01116, Q61H); assay: Microscale thermophoresis; type: binding
[3] = target: T1, KRAS(WT) (Homo sapiens, UniProt P01116); assay: Intrinsic GDP/GTP nucleotide exchange; type: biochemical
Summary of the method: (§1)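 Recombinant KRAS(WT), BODIPY-GTP (BGTP) and, for SOS-mediated exchange, SOS are each at 0.5 μM. Buffer is 25 mM Tris Cl pH 7.5, 50 mM NaCl, 10 mM MgCl2, with test compound at 0–50 μM. Fluorescence rise on BGTP binding is normalised to the 60 s and KRAS-alone maximum values. Rates come from linear (intrinsic) or single-exponential (SOS) fits, and EC50 from fitting rate versus concentration.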

[4] = target: KRAS (Homo sapiens, UniProt P01116); assay: Intrinsic nucleotide release; type: biochemical; conditions: 50 µM ligand, 100 µM GTP
[5] = target: KRAS(G12D)-RafRBD interaction (Homo sapiens, UniProt P01116, G12D); assay: RBD pull-down assay in BHK cell lysates; type: cell-based, baby hamster; conditions: lysates treated with 10 μM or more, 1 h
Summary of the method: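 GTP-bound GFP-KRAS(G12D) and endogenous RAS were pulled down with GST-c-Raf RBD and detected by western blot, with total GFP-KRAS(G12D) and total RAS as loading controls. Signals were normalised to DMSO and averaged over three independent experiments, with unpaired Student's t test.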

[6] = target: T1, KRAS(WT); assay: Microscale thermophoresis; type: binding; conditions: Kd from MST, GDP-bound KRAS(WT)
[7] = Microsomal stability; type: in vitro ADME; conditions: mouse, microsomes
[8] = target: T1, KRAS(WT); assay: Intrinsic fluorescence; type: binding; conditions: 0 to 50 µM ligand, 2 µM KRAS; qualitative
[9] = target: GDP-KRAS(G13D) (Homo sapiens, UniProt P01116, G13D); assay: Isothermal titration calorimetry; type: binding
[10] = test system: cancer cells expressing various mutants of KRAS; assay: Cell proliferation, summary; type: cell-based
[11] = target: KRAS(WT) with SOS (Homo sapiens, UniProt P01116); assay: SOS-mediated GDP/GTP nucleotide exchange; type: biochemical
Summary of the method: as §1

[12] = target: T2, KRAS(G12D) (Homo sapiens, UniProt P01116, G12D); assay: Intrinsic fluorescence; type: binding; conditions: 0 to 50 µM ligand, 2 µM KRAS; qualitative
[13] = target: GDP-KRAS(Q61H) (Homo sapiens, UniProt P01116, Q61H); assay: Isothermal titration calorimetry; type: binding
[14] = test system: MDR1-MDCK cell monolayer; assay: Permeability and efflux in MDR1-MDCK cell monolayer system; type: in vitro ADME; conditions: corrected for cell volume on donor side
[15] = test system: MDR1; assay: as above; type: in vitro ADME; conditions: dog, MDCK-MDR1
[16] = test system: MDR1 (P-gp); assay: as above; type: in vitro ADME; conditions: dog
[17] = target: KRAS(G12C) (Homo sapiens, UniProt P01116, G12C); assay: Microscale thermophoresis; type: binding
[18] = Microsomal stability; type: in vitro ADME; conditions: rat, microsomes
[19] = target: KRAS with SOS (Homo sapiens, UniProt P01116); assay: SOS-mediated nucleotide release; type: biochemical; conditions: 50 µM ligand, 100 µM GTP, 0.5 µM SOS
[20] = test system: MIAPaCa-2 xenograft tumor; assay: MIAPaCa-2 subcutaneous xenograft tumor model; type: in vivo, mouse; conditions: 5 mg/kg IP
Summary of the method: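 Nude mice received MIAPaCa-2 cells subcutaneously in the hind flank and were split after 3 days into groups of equal mean tumour volume (8 vehicle, 7 treated). Dosing was 5 mg/kg test compound in corn oil, or DMSO in corn oil, intraperitoneally 5 days/week. Caliper volumes, (length × width²)/2, were taken twice weekly and body weights weekly. Tumour lysates were blotted for p-ERK, total ERK and GAPDH.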

[21] = target: HRAS (Homo sapiens, UniProt P01112); assay: Thermal shift assay; type: binding; conditions: 50 μM compound
Sequence of HRAS (P01112 whole entry): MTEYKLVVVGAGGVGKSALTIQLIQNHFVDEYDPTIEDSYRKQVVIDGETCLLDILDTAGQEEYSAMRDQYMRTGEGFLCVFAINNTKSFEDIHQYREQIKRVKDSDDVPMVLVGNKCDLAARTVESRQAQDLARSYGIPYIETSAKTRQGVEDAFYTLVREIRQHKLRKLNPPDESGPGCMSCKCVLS

[22] = Microsomal stability; type: in vitro ADME; conditions: human, microsomes
[23] = target: NRAS (Homo sapiens, UniProt P01111); assay: Thermal shift assay; type: binding; conditions: 50 μM compound
Sequence of NRAS (P01111 whole entry): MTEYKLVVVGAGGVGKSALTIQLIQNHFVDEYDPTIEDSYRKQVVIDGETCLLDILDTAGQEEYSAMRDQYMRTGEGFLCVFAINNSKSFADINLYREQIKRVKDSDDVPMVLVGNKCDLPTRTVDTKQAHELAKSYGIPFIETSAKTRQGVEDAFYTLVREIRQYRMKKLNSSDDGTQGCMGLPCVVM

[24] = target: GDP-KRAS(G12C) (Homo sapiens, UniProt P01116, G12C); assay: Isothermal titration calorimetry; type: binding
[25] = target: T2, KRAS(G12D); assay: Microscale thermophoresis; type: binding; conditions: Kd from MST, GDP-bound KRAS(G12D)
[26] = test system: BHK cells expressing GFP-tagged KRAS(G12D); assay: Cell signaling assay; type: cell-based, baby hamster
Summary of the method: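 Whole-cell lysates were immunoblotted for phospho-c-Raf, phospho-ERK and phospho-AKT, with vinculin as loading control. Levels were quantified relative to DMSO, averaged from three independent experiments and compared by unpaired Student's t test.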

[27] = target: GDP-KRAS(G12D) (Homo sapiens, UniProt P01116, G12D); assay: Isothermal titration calorimetry; type: binding
[28] = test system: SOS; conditions: read-out: IC50 in vitro; inhibits SOS; ref 20 Kessler, et al.; cited from earlier work
[29] = test system: Raf; conditions: read-out: IC50 in vitro; inhibits Raf; ref 20 Kessler, et al.; cited from earlier work
[30] = MDCK-MDR1, Papparent efflux ratio (ER)

O=C(O)c1cc(NC(=O)C2CC2c2ccccc2)ccc1O (centres unmarked) [ACA-14, 2-hydroxy-5-{[(2-phenylcyclopropyl)carbonyl]amino} benzoic acid]
Kd [1]: 1100 nM
Kd [2]: 20 ± 10 nM
EC50 [3]: 3800 ± 600 nM
Effect on rate of intrinsic GDP release [4]: lack of effect
Level of GFP-tagged GTP-KRAS(G12D) pulled down by c-Raf RBD [5]: significantly reduced
Level of endogenous RAS pulled down by c-Raf RBD [5]: significantly reduced
Kd [6]: 4500 ± 1500 nM
Intrinsic clearance [7]: < 0.3 mL/min/g
half-life [7]: > 3 h
Change in intrinsic fluorescence of the compound on mixing with protein [8]: concentration-dependent changes
Kd [9]: 34100 nM
Concentration required to inhibit proliferation [10]: > 20 µM
EC50 [11]: 2100 ± 400 nM
Change in intrinsic fluorescence of the compound on mixing with protein [12]: concentration-dependent changes
Kd [13]: 1040 nM
Pexact, A > B [14]: 5.355 ×10⁻⁶ cm/s
Pexact, B > A [14]: 3.833 ×10⁻⁶ cm/s
Papp A→B [15]: 5.42 ×10⁻⁶ cm/s
Papp B→A [15]: 3.51 ×10⁻⁶ cm/s
efflux ratio [16, 30]: 0.65
efflux ratio ([16]; MDCK-MDR1, Pexact efflux ratio): 0.72
Kd [17]: 340 ± 70 nM
Intrinsic clearance [18]: < 0.3 mL/min/g
half-life [18]: > 3 h
Effect on rate of SOS-mediated GDP release [19]: lack of effect
Weight gain of treated mice ([20]; nude mice, 5 days per week): did not affect weight gain
Tumor growth ([20]; nude mice, 5 days per week, maintained until day 20): small but statistically significant reduction
ERK activation within tumors (p-ERK western blot) ([20]; tumor lysates): small but significant reduction
Change in melting temperature (Tm) [21]: no measurable change
Intrinsic clearance [22]: < 0.3 mL/min/g
half-life [22]: > 3 h
Change in melting temperature (Tm) [23]: no measurable change
Kd [24]: 11800 nM
Kd [25]: > 50000 nM
Concentration required to inhibit MAPK signaling [26]: > 20 µM
Level of phosphorylated ERK (p-ERK) ([26]; 3 h, serum-starved): significantly reduced
Level of phosphorylated c-Raf (p-cRaf) ([26]; 3 h, serum-starved): significantly reduced
p-AKT level ([26]; 3 h, serum-starved, concentration range tested): little effect
Kd [27]: 45900 nM

CC(C)CN(C[C@@H](O)[C@H](Cc1ccccc1)NC(=O)O[C@H]1CCOC1)S(=O)(=O)c1ccc(N)cc1 [amprenavir]
Pexact, A > B [14]: 1.436 ×10⁻⁶ cm/s
Pexact, B > A [14]: 24.325 ×10⁻⁶ cm/s
Papp A→B [15]: 1.65 ×10⁻⁶ cm/s
Papp B→A [15]: 17.1 ×10⁻⁶ cm/s
efflux ratio [16, 30]: 10.3
efflux ratio ([16]; MDCK-MDR1, Pexact efflux ratio): 16.9

Cn1cnc(Cn2ccc3ccc(CNCc4[nH]c5ccccc5c4[C@H]4NC(=O)c5ccc(O)cc54)cc32)c1 [BI-2852]
IC50 [28]: 500 to 700 nM
IC50 [29]: 500 to 700 nM

CC(C)NCC(O)COc1cccc2ccccc12 (centres unmarked) [propranolol]
Pexact, A > B [14]: 39.979 ×10⁻⁶ cm/s
Pexact, B > A [14]: 20.715 ×10⁻⁶ cm/s
Papp A→B [15]: 31.2 ×10⁻⁶ cm/s
Papp B→A [15]: 15 ×10⁻⁶ cm/s
efflux ratio [16, 30]: 0.48
efflux ratio ([16]; MDCK-MDR1, Pexact efflux ratio): 0.52
